# Bioassay records as filed in PubChem BioAssay.
# XBP1 UPR activ = activators of adaptive arm of unfolded protein response (XBP1); AID 463104; activation, % at 20 µM; CHO-XBP1 luciferase reporter, IRE1-XBP1 UPR activation, luminescence; percent of tunicamycin response, DMSO as zero; hit rate 0.33% among 330,000;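 active = versus positive control, 20 µM dose yields 30% or more activation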;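 also: 100% = tunicamycin at 10 µg/mL and 0% = DMSO only wells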
#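 incubation = overnight seeding at 37 °C, 6 h compound treatment at 37 °C | assay system = CHO-XBP1 cells stably carrying IRE1-XBP1-driven luciferase reporter | input = 1000 cells per well | detection = luciferase luminescence | dosing = single point, 20 µM final compound, 1% DMSO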
# Beta2AR agonist = human beta-2 adrenergic receptor agonism by FAP; Am2.2-beta2AR cells, FAP receptor internalization, flow cytometry; response, % (test concentration not listed); P07550; hit rate 0.43% among 340,000; AID 504454;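 active = response above a set limit, near 3 SD of response in nonfluorescent compounds, cut at about 42% in these data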
# Target sequence (P07550 whole entry, looked up): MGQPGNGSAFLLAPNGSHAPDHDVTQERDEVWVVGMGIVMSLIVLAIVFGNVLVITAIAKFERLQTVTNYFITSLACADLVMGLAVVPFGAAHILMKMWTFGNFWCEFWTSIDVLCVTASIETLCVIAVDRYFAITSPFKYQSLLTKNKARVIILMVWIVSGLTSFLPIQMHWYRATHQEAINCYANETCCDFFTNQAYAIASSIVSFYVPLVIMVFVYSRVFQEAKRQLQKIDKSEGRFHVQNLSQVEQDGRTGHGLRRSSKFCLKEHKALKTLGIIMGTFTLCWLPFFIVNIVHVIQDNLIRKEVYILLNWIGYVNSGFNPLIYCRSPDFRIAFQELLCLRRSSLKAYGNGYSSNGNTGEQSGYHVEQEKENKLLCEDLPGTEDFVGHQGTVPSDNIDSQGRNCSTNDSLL
# CHOP UPR activ = apoptotic UPR (CHOP) activation | CHO-CHOP luciferase reporter, luminescence; percent of tunicamycin response over DMSO baseline | activation, % at 10 µM | hit rate 0.34% among 330,000;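 active = at 10 µM dose, activation of 40% or more, normalized to positive control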;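 also: 100% = tunicamycin at 10 µg/mL and 0% = DMSO alone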
#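 Assay system: CHO cells with stable CHOP pathway luciferase reporter; Buffer or medium: F12 plus 10% serum; Times: 16-18 h cell attachment, then 6 h compound exposure, 37 °C; Signal: luciferase luminescence; Read-out basis: percent activation relative to tunicamycin control; Control set: tunicamycin high control, DMSO low control.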
# T cell HTS = T cell immune modulators affecting CD8 T cell-vesicle binding; 2C CD8+ T cell-vesicle binding, flow cytometry; active compounds read low; response (vesicle binding), % at 7 µM; hit rate 0.068% among 330,000;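 active = response, share of CD8 T cells binding vesicles, and their 90th percentile fluorescence all below set limits, cut at about 80% in these data, passing the limit was not always enough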;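 also: values below 100% mean blocked vesicle binding to the CD8+ T cells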
#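 incubation = binding step 1.5 h, 37 °C, antibody labelling 20 min, ice | test system = 2C mouse CD8+ T cells | read-out basis = percent CD8+ FL2 mean versus row control | controls = Peptide-free naked vesicles (low) and QL9 vesicles with 0.7% DMSO vehicle (high) | detection = flow cytometry of vesicle-bound cells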
# UPR XBP1 confirm = confirmation of adaptive unfolded protein response (XBP1) activators; shares compounds with XBP1 UPR activ; AID 485299; CHO-XBP1 IRE1-XBP1 luciferase reporter, luminescence; hit rate 63% among 1,000; activation, % at 20 µM;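 active = reporter signal at least 30% of the positive control's activation in two or more of four replicate wells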;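 also: plate controls were DMSO negative control for no effect and tunicamycin 10 µg/mL positive control for full effect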
# * = called active by the depositor; i = inactive; . = no result shown. A selection: hits, their analogues and other compounds. The true share with any hit is near 1%.
SMILES,XBP1 UPR activ,Beta2AR agonist,CHOP UPR activ,T cell HTS,UPR XBP1 confirm
COc1ccc(-n2nc3c(N4CCC(C(=O)NCCc5ccccc5C)CC4)nnc(C)c3c2C)cc1,50.4*,9.9,0.2,443.0,0.1
CCCCNc1c(-c2ccc(-c3ccc(C(C)=O)cc3)c(OC)c2)nc2cc(C)ccn12,39.7*,13.0,8.7,203.9,37.5*
CC(C)C[C@H](NC(=O)c1nc[nH]c1C(=O)N[C@@H](CC(C)C)C(=O)OC(C)(C)C)C(=O)OC(C)(C)C,44.9*,9.8,7.2,325.1,25.5
COc1cc(-c2noc(C)c2C#Cc2ccc(N)cc2)cc(OC)c1OC,59.4*,16.6,3.0,961.7,23.7
COc1ccccc1-n1nnnc1SCC(=O)NCC1CCCO1 (stereo unspecified),-1.7,-0.2,0.3,306.4,.
Cn1nccc1NC(=O)COCC(=O)O,0.4,-0.2,-1.2,572.7,.
CC1CCN(Cc2c(C(=O)N/N=C/c3ccc(C(F)(F)F)cc3)nnn2-c2nonc2N)CC1,30.2*,4.0,3.6,282.2,39.9*
O=C(Nc1ccc(F)cc1F)C1(c2cccs2)CCOCC1,-0.6,3.3,3.6,690.2,.
O=C(CSc1nnc(CNC(=O)c2cccs2)o1)Nc1cccc(C(F)(F)F)c1,-1.4,-8.5,-1.5,41.3,.
C#CCn1c(=NC(=O)c2ccc(Br)s2)sc2cccc(OC)c21,73.4*,-3.5,6.2,467.7,72.9*
CCCCCCCCCCn1ccc(=N)cc1,34.7*,14.6,18.4,150.0,23.6
N#Cc1c(Nc2ccccc2)sc(C(=O)C2CC2)c1N,6.9,2.7,-0.8,330.9,.
COc1ccc(-c2sc3cc4c(cc3c2C#CC2(N)CCCCC2)OCO4)cc1,33.6*,25.5,11.4,328.3,15.1
COc1nccnc1NS(=O)(=O)c1ccc(NC(=O)c2ccc(F)cc2)cc1,-0.5,4.3,0.0,177.3,.
Cc1ccc(S(=O)(=O)Nc2ccc3c4c(cccc24)CC3)c(C)c1,-1.6,1.8,1.6,182.7,.
C/C(=N/NC(=O)c1ccc(Cl)s1)c1ccc(NC(=O)COc2ccc(Cl)cc2)cc1,37.3*,12.9,19.6,628.6,53.1*
Cc1ccc(N(CC(=O)NC(C)C)C(=O)CCC(=O)Nc2ccccn2)cc1,-1.1,-3.2,3.6,267.8,.
CCOC(=O)c1nnc(-c2ccc(C)cc2)nc1Oc1ccccc1Cl,37.0*,-7.1,9.1,459.7,48.6*
COc1ccc(-c2cn3cccc(C)c3n2)cc1F,4.1,3.8,4.5,98.9,.
S=c1[nH]nc(-c2cc(-c3ccccc3)n[nH]2)n1/N=C/c1ccccc1,1.5,-2.5,1.0,184.8,.
Cc1ccc(-n2nc3c(N4CCC(C(=O)NCCc5ccccc5C)CC4)nnc(C)c3c2C)cc1,39.1*,-4.4,3.3,318.4,30.4*
Cc1cc(S(=O)(=O)Nc2cccc([N+](=O)[O-])c2)c(C)s1,-3.4,1.4,-2.0,321.4,.
COc1ccc(CCNC(=O)c2cc3c(=O)n4ccccc4nc3n(Cc3ccco3)c2=N)cc1OC,43.4*,32.3,6.9,374.8,-2.8
CN(c1ccccc1)S(=O)(=O)c1cccc(NC(=O)c2ccncc2)c1,-1.4,-11.1,-2.2,182.3,.
Brc1ccc2c(c1)C(c1ccc(N3CCOCC3)cc1)=NNC(c1cccs1)=N2,88.0*,-9.0,2.5,289.2,81.2*
COC(=O)c1cccc(NC(=O)c2cnccn2)c1,-3.4,5.5,1.1,192.8,.
COc1ccc(OC)c(C(=O)NC(CC(N)=O)c2ccc(N3CCN(c4ccccc4)CC3)c([N+](=O)[O-])c2)c1 (stereo unspecified),-1.5,-4.1,1.0,211.2,.
Cc1c(C(c2ccc(Br)cc2)c2c(C)n(C)n(-c3ccccc3)c2=O)c(=O)n(-c2ccccc2)n1C,-2.5,-8.2,0.4,405.7,.
COc1ccc(CCNC(=O)/C(C#N)=C2\N=C(NC(=O)c3ccco3)c3ccccc32)cc1,33.0*,31.7,10.7,405.3,24.1
